Paper PMC9470386 (Plant Direct, 2022)
Entries after “also recorded” stand apart in the source; their conditions may differ.

Key:
AtDLK2 wt [1] = target: T1, AtDLK2 wt (Arabidopsis thaliana, UniProt F4J6L0); test: Differential scanning fluorimetry, AtDLK2 wt; type: binding
T1 sequence (F4J6L0 1-273): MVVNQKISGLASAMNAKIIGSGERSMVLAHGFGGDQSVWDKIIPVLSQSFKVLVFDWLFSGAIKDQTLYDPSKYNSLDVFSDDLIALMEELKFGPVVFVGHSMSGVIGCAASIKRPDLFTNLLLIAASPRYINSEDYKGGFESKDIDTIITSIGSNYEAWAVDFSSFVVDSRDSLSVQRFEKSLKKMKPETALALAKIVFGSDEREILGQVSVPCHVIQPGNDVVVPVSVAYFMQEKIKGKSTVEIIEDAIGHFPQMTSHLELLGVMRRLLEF

AtDLK2 F167L = target: T2, AtDLK2 F167L (Arabidopsis thaliana, UniProt F4J6L0, F167L); test: Differential scanning fluorimetry, AtDLK2 F167L; type: binding
T2 sequence (F4J6L0 1-273 F167L): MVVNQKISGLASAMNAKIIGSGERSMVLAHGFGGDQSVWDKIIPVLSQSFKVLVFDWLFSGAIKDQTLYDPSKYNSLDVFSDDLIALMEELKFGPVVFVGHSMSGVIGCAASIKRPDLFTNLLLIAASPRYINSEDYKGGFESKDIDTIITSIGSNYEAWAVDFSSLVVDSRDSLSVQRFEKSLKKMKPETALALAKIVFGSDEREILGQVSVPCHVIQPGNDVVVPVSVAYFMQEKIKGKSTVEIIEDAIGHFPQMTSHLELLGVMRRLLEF
In short: (§1)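 Recombinant protein was expressed in E. coli BL21(DE3), GST-affinity captured, tag removed by on-column HRV3 protease, then size-exclusion purified. DSF used 10 μg protein with rac-GR24 and 3× (final) Sypro Orange in 20 mM TRIS-HCl, 30 mM NaCl, 1 mM TCEP-HCl, pH 7.7. Heating ran 25–95°C at 1°C per minute, in triplicate, and was read from the denaturation curve and its derivative.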

AtDLK2 F167A [2] = target: T3, AtDLK2 F167A (Arabidopsis thaliana, UniProt F4J6L0, F167A); test: Differential scanning fluorimetry, AtDLK2 F167A; type: binding
T3 sequence (F4J6L0 1-273 F167A): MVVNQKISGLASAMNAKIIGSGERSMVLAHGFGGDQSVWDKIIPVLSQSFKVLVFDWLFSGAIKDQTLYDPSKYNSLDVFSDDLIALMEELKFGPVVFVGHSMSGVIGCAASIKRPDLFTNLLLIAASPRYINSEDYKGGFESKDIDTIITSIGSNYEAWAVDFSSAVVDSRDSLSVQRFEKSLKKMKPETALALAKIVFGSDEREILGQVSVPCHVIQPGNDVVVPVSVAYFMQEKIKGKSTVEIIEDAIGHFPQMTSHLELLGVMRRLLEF
In short: as §1

AtD14 [3] = target: T4, AtD14 (Arabidopsis thaliana, UniProt Q9SQR3); test: Differential scanning fluorimetry, AtD14; type: binding
T4 sequence (Q9SQR3 1-267): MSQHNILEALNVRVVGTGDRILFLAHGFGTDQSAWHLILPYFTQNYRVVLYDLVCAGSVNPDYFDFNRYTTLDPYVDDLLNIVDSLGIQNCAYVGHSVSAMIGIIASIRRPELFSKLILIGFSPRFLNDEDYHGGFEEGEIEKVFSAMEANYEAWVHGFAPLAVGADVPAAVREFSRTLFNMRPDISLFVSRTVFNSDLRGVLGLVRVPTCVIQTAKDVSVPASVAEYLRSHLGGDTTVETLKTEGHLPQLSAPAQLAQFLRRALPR
In short: as §1

AtD14 [4] = target: T4, AtD14; conditions: substrate rac‐GR24; ref Zhao et al., 2013; cited from earlier work
AtD14 [5] = target: T4, AtD14; test: Inhibition of AtD14 enzymatic activity on pNP acetate; type: biochemical; conditions: for inhibition of the enzymatic activity of AtD14 (in words): pNP acetate as substrate
AtKAI2 [6] = target: T5, AtKAI2 (Arabidopsis thaliana, UniProt Q9SZU7); test: Inhibition of AtKAI2 enzymatic activity on pNP acetate; type: biochemical; conditions: for inhibition of the enzymatic activity of AtKAI2 (in words): pNP acetate as substrate
T5 sequence (Q9SZU7 1-270): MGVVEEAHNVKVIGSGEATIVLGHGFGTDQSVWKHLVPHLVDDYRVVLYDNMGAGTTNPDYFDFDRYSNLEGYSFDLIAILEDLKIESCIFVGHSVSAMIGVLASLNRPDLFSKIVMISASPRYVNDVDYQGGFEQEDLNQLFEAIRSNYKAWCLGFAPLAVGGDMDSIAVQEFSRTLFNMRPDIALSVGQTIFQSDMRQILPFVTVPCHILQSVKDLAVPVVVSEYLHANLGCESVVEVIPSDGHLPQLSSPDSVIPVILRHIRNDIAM

AtDLK2 wt [7] = test: Michaelis–Menten kinetics on para‐nitrophenyl acetate, AtDLK2 wt; type: biochemical, Arabidopsis thaliana; conditions: substrate pNP acetate
AtDLK2 F167A [8] = target: T3, AtDLK2 F167A; test: Michaelis–Menten kinetics on para‐nitrophenyl acetate, AtDLK2 F167A; type: biochemical; conditions: substrate pNP acetate
AtKAI2 [9] = target: T5, AtKAI2; test: Michaelis–Menten kinetics on para‐nitrophenyl acetate, AtKAI2; type: biochemical; conditions: substrate pNP acetate
AtDLK2 [10] = target: T6, AtDLK2 (Arabidopsis thaliana, UniProt F4J6L0); conditions: ref Végh et al., 2017; cited from earlier work
T6 sequence (F4J6L0 1-273): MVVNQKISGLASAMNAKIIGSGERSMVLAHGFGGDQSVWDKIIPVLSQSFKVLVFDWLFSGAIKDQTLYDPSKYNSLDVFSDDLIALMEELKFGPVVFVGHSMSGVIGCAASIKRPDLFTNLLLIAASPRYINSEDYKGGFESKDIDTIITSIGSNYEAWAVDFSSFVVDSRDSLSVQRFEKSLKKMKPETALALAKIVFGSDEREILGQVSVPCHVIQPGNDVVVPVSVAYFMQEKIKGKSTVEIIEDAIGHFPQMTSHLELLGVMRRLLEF

AtDLK2 [11] = target: T6, AtDLK2; conditions: at high concentrations; ref Végh et al., 2017; cited from earlier work
[12] = substrate: CC(=O)Oc1ccc([N+](=O)[O-])cc1; test: Michaelis–Menten kinetics on para‐nitrophenyl acetate, AtDLK2 wt; type: biochemical, Arabidopsis thaliana; conditions: other: AtDLK2 wt, substrate pNP acetate; pH 7.0
[13] = substrate: CC(=O)Oc1ccc([N+](=O)[O-])cc1; test: Michaelis–Menten kinetics on para‐nitrophenyl acetate, AtDLK2 F167L; type: biochemical, Arabidopsis thaliana; conditions: other: AtDLK2 F167L, substrate pNP acetate; pH 7.0
[14] = substrate: CC(=O)Oc1ccc([N+](=O)[O-])cc1; test: Michaelis–Menten kinetics on para‐nitrophenyl acetate, AtDLK2 F167A; type: biochemical, Arabidopsis thaliana; conditions: other: AtDLK2 F167A, substrate pNP acetate; pH 7.0
[15] = substrate: CC(=O)Oc1ccc([N+](=O)[O-])cc1; test: Michaelis–Menten kinetics on para‐nitrophenyl acetate, AtD14; type: biochemical, Arabidopsis thaliana; conditions: other: AtD14, substrate pNP acetate; pH 7.0
[16] = substrate: CC(=O)Oc1ccc([N+](=O)[O-])cc1; test: Michaelis–Menten kinetics on para‐nitrophenyl acetate, AtKAI2; type: biochemical, Arabidopsis thaliana; conditions: other: AtKAI2, substrate pNP acetate; pH 7.0
[17] = 100 μM concentration of 1, pNP acetate as substrate

## CC1=C[C@H](O/C=C2/C(=O)O[C@@H]3c4ccccc4C[C@H]23)OC1=O (racemic) [rac‐GR24]
AtDLK2 wt [1]
  rac‐GR24‐induced destabilization in DSF: no or marginal
AtDLK2 F167L
  rac‐GR24‐induced destabilization in DSF: no or marginal
AtDLK2 F167A [2]
  rac‐GR24‐induced destabilization in DSF: no or marginal
AtD14 [3]
  rac‐GR24‐induced destabilization in DSF: clearly destabilize
AtD14 [4]
  turnover rate of AtD14: 1 molecule/3 min

## CC1(c2ccccc2)CC(C)(C)N2C(=O)C(=O)c3cccc1c32 (stereo not shown) [Compound 1, 4,4,6‐Trimethyl‐6‐phenyl‐5,6‐dihydro‐4H‐pyrrolo[3,2,1‐ij]quinoline‐1,2‐dione]
AtD14 [5]; [17]
  retained activity of AtD14: 84%
AtD14 [5]; 1 at concentrations of 12.5 μM or higher
  decrease of AtD14's enzymatic activity: slight decrease
AtD14 [5]
  inhibition of the enzymatic activity of AtD14 (in words): only marginally inhibits
AtD14 [5]; listed as compound 1
  inhibition of the enzymatic activity of AtD14 (in words): only marginally decreasing
AtKAI2 [6]; [17]
  retained activity of AtKAI2: 95%
AtKAI2 [6]; 1 at concentrations of 50 μM or higher
  decrease of AtKAI2's activity: marginal decrease
AtKAI2 [6]
  inhibition of the enzymatic activity of AtKAI2 (in words): only marginally inhibits
AtKAI2 [6]; listed as compound 1
  inhibition of the enzymatic activity of AtKAI2 (in words): only marginally decreasing

## CC(=O)Oc1ccc([N+](=O)[O-])cc1 [pNP acetate, para‐nitrophenyl acetate]
AtDLK2 wt [7]
  catalytic efficiency of AtDLK2 relative to AtD14: 625 times higher
  catalytic efficiency of AtDLK2 relative to AtKAI2: 6.7 times higher
AtDLK2 F167A [8]
  turnover number (kcat): 67 molecules per second
AtKAI2 [9]
  catalytic efficiency of AtKAI2 relative to AtD14: 94 times higher

## (−)‐5‐deoxystrigol
AtDLK2 [10]
  hydrolytic activity of AtDLK2 (in words): moderate hydrolytic activity; also recorded: poor but detectable hydrolytic activity
AtDLK2 [11]
  reaction of AtDLK2 in DSF experiments (in words): able to react

B1: AtDLK2 wt (Arabidopsis thaliana) (protein)
chain: MVVNQKISGLASAMNAKIIGSGERSMVLAHGFGGDQSVWDKIIPVLSQSFKVLVFDWLFSGAIKDQTLYDPSKYNSLDVFSDDLIALMEELKFGPVVFVGHSMSGVIGCAASIKRPDLFTNLLLIAASPRYINSEDYKGGFESKDIDTIITSIGSNYEAWAVDFSSFVVDSRDSLSVQRFEKSLKKMKPETALALAKIVFGSDEREILGQVSVPCHVIQPGNDVVVPVSVAYFMQEKIKGKSTVEIIEDAIGHFPQMTSHLELLGVMRRLLEF
[12]
  Km: 2.58 ± 0.10 × 10^−4 M
  kcat: 26.6 ± 0.7 s⁻¹
  kcat/Km: 103000 ± 4000 M⁻¹ s⁻¹

B2: AtDLK2 F167L (Arabidopsis thaliana; F167L) (protein)
chain: MVVNQKISGLASAMNAKIIGSGERSMVLAHGFGGDQSVWDKIIPVLSQSFKVLVFDWLFSGAIKDQTLYDPSKYNSLDVFSDDLIALMEELKFGPVVFVGHSMSGVIGCAASIKRPDLFTNLLLIAASPRYINSEDYKGGFESKDIDTIITSIGSNYEAWAVDFSSLVVDSRDSLSVQRFEKSLKKMKPETALALAKIVFGSDEREILGQVSVPCHVIQPGNDVVVPVSVAYFMQEKIKGKSTVEIIEDAIGHFPQMTSHLELLGVMRRLLEF
[13]
  Km: 2.53 ± 0.16 × 10^−4 M
  kcat: 69.8 ± 1.5 s⁻¹
  kcat/Km: 276000 ± 17000 M⁻¹ s⁻¹

B3: AtDLK2 F167A (Arabidopsis thaliana; F167A) (protein)
chain: MVVNQKISGLASAMNAKIIGSGERSMVLAHGFGGDQSVWDKIIPVLSQSFKVLVFDWLFSGAIKDQTLYDPSKYNSLDVFSDDLIALMEELKFGPVVFVGHSMSGVIGCAASIKRPDLFTNLLLIAASPRYINSEDYKGGFESKDIDTIITSIGSNYEAWAVDFSSAVVDSRDSLSVQRFEKSLKKMKPETALALAKIVFGSDEREILGQVSVPCHVIQPGNDVVVPVSVAYFMQEKIKGKSTVEIIEDAIGHFPQMTSHLELLGVMRRLLEF
[14]
  Km: 2.78 ± 0.08 × 10^−4 M
  kcat: 66.9 ± 0.6 s⁻¹
  kcat/Km: 241000 ± 7000 M⁻¹ s⁻¹

B4: AtD14 (Arabidopsis thaliana) (protein)
chain: MSQHNILEALNVRVVGTGDRILFLAHGFGTDQSAWHLILPYFTQNYRVVLYDLVCAGSVNPDYFDFNRYTTLDPYVDDLLNIVDSLGIQNCAYVGHSVSAMIGIIASIRRPELFSKLILIGFSPRFLNDEDYHGGFEEGEIEKVFSAMEANYEAWVHGFAPLAVGADVPAAVREFSRTLFNMRPDISLFVSRTVFNSDLRGVLGLVRVPTCVIQTAKDVSVPASVAEYLRSHLGGDTTVETLKTEGHLPQLSAPAQLAQFLRRALPR
[15]
  Km: 2.00 ± 0.16 × 10^−2 M
  kcat: 3.2 ± 0.06 s⁻¹
  kcat/Km: 160 ± 12 M⁻¹ s⁻¹

B5: AtKAI2 (Arabidopsis thaliana) (protein)
chain: MGVVEEAHNVKVIGSGEATIVLGHGFGTDQSVWKHLVPHLVDDYRVVLYDNMGAGTTNPDYFDFDRYSNLEGYSFDLIAILEDLKIESCIFVGHSVSAMIGVLASLNRPDLFSKIVMISASPRYVNDVDYQGGFEQEDLNQLFEAIRSNYKAWCLGFAPLAVGGDMDSIAVQEFSRTLFNMRPDIALSVGQTIFQSDMRQILPFVTVPCHILQSVKDLAVPVVVSEYLHANLGCESVVEVIPSDGHLPQLSSPDSVIPVILRHIRNDIAM
[16]
  Km: 1.56 ± 0.06 × 10^−3 M
  kcat: 23.6 ± 0.6 s⁻¹
  kcat/Km: 15100 ± 600 M⁻¹ s⁻¹
